Source: ChEMBL document CHEMBL1255395, “Laninamivir prodrug CS-8958, a long-acting neuraminidase inhibitor, shows superior anti-influenza virus activity after a single administration” (Antimicrob Agents Chemother, 2010)
Activity calls are given as the source filed them. No cut-off for these calls is given here.

How the values were obtained:
Influenza A virus [1] = test: Antimicrobial activity against Influenza A virus (A/Puerto Rico/8/34(H1N1)) infected in BALB/c mouse assessed as increase in mouse survival at 0.37 mg/kg, itn administered for 7 days before infection; assay type: functional, organism-based; design: dose 0.37 mg/kg; settings: A/Puerto Rico/8/1934(H1N1)
Procedure, shortened: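 Single intranasal dose in saline (50 μl) given to anesthetized female BALB/c mice 7 days before intranasal infection with A/PR/8/34 at 500 PFU, n = 12. Survival was checked daily to day 20. Groups were compared with saline controls by Kaplan-Meier and log-rank test, with Bonferroni adjustment where needed.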

Influenza A virus [2] = test: Antimicrobial activity against Influenza A virus (A/Puerto Rico/8/34(H1N1)) infected in BALB/c mouse assessed as increase in mouse survival at 0.71 mg/kg, itn administered for 7 days before infection; assay type: functional, organism-based; design: dose 0.71 mg/kg; settings: A/Puerto Rico/8/1934(H1N1)
Influenza A virus [3] = test: Antimicrobial activity against Influenza A virus (A/Puerto Rico/8/34(H1N1)) infected in BALB/c mouse assessed as reduction in viral titer in lung at 0.080 mg/kg, itn after 11 hrs post infection; assay type: functional, organism-based; design: dose 0.08 mg/kg; settings: A/Puerto Rico/8/1934(H1N1), TDE = time-dependent effect
Procedure, shortened: (§1)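 BALB/c mice infected intranasally with A/PR/8/34 at 30 PFU. Oral drug was given twice daily from 11 hpi with intranasal saline at 11 hpi, or a single intranasal dose at 11 hpi with oral saline on the same schedule. Lungs (n = 3) were harvested at 35, 59 and 83 hpi. Titers were measured by MDCK plaque assay, log10 PFU/lungs.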

Influenza B virus [4] = test: Antimicrobial activity against Influenza B virus (B/Hong Kong/05/1972) infected in BALB/c mouse assessed as increase in mouse survival at 0.23 mg/kg, itn administered for 7 days before infection; assay type: functional, organism-based; design: dose 0.23 mg/kg
Influenza B virus [5] = test: Antimicrobial activity against Influenza B virus (B/Hong Kong/05/1972)infected in BALB/c mouse assessed as increase in mouse survival at 0.076 mg/kg, itn administered for 7 days before infection; assay type: functional, organism-based; design: dose 0.076 mg/kg
Influenza A virus [6] = test: Antimicrobial activity against Influenza A virus (A/Puerto Rico/8/34(H1N1)) infected in BALB/c mouse assessed as increase in mouse survival at 0.17 mg/kg, itn for 12 hrs post infection; assay type: functional, organism-based; design: dose 0.17 mg/kg; settings: A/Puerto Rico/8/1934(H1N1)
Influenza A virus [7] = test: Antimicrobial activity against Influenza A virus (A/Puerto Rico/8/34(H1N1)) infected in BALB/c mouse assessed as increase in mouse survival at 0.095 mg/kg, itn administered for 7 days before infection; assay type: functional, organism-based; design: dose 0.095 mg/kg; settings: A/Puerto Rico/8/1934(H1N1)
Influenza A virus [8] = test: Antimicrobial activity against Influenza A virus (A/Puerto Rico/8/34(H1N1)) infected in BALB/c mouse assessed as increase in mouse survival at 0.017 mg/kg, itn administered 11 hrs post infection for 5 days […] infection measured on day 20; assay type: functional, A/Puerto Rico/8/1934(H1N1)
Procedure, shortened: (§2)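 Female BALB/c mice (5–6 weeks) infected intranasally with A/PR/8/34 at 100 PFU, n = 10 per group. Each mouse got one intranasal dose at 11 hpi plus oral doses twice daily from 11 hpi to 120 hpi. Drug went by one route and saline by the other, all in saline vehicle. Survival was followed daily to day 20 and analysed by Kaplan-Meier with a log-rank test against the saline group.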

Influenza A virus [9] = test: Antimicrobial activity against Influenza A virus (A/Puerto Rico/8/34(H1N1)) infected in BALB/c mouse assessed as increase in mouse survival at 0.17 mg/kg, itn for 1 day post infection; assay type: functional, organism-based; design: dose 0.17 mg/kg; settings: A/Puerto Rico/8/1934(H1N1)
Influenza A virus [10] = test: Antimicrobial activity against oseltamivir-sensitive influenza A virus (A/Yokohama/67/2006 (H1N1)) clone 1 infected in BALB/c mouse assessed as reduction in viral titer in lung at 0.080 mg/kg, itn administered 13 hrs post infection measured after 37 hrs post infection; assay type: functional, organism-based; design: dose 0.08 mg/kg
Procedure, shortened: (§3)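 Female BALB/c mice infected intranasally with A/Yokohama/67/2006 clone 1. From 13 hpi they received either a single intranasal dose (0.057 or 0.17 μmol/kg) or 1.0 or 10 mg/kg oral twice daily. Lung titers measured at 37, 61 and 85 hpi by MDCK plaque assay, log10 PFU/lungs (n = 3). Detection limit 2.4.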

Influenza A virus [11] = test: Antimicrobial activity against Influenza A virus (A/Puerto Rico/8/34(H1N1)) infected in BALB/c mouse assessed as increase in mouse survival at 0.085 mg/kg, itn administered for 7 days before infection; assay type: functional, organism-based; design: dose 0.085 mg/kg; settings: A/Puerto Rico/8/1934(H1N1)
Influenza A virus [12] = test: Antimicrobial activity against Influenza A virus (A/Puerto Rico/8/34(H1N1)) infected in BALB/c mouse assessed as increase in mouse survival at 0.017 mg/kg, itn administered 11 hrs post infection for 5 days […] infection; assay type: functional, organism-based; design: dose 0.017 mg/kg; settings: A/Puerto Rico/8/1934(H1N1); procedure, shortened: as §2
Influenza B virus [13] = test: Antimicrobial activity against Influenza B virus (B/Hong Kong/05/1972) infected in BALB/c mouse assessed as increase in mouse survival at 0.23 mg/kg, itn administered for 7 days before infection measured at day 20; assay type: functional
Influenza A virus [14] = test: Antimicrobial activity against Influenza A virus (A/Puerto Rico/8/34(H1N1)) infected in BALB/c mouse assessed as reduction in viral titer in lung at 0.24 mg/kg, itn administered 11 hrs post infection measured after 59 hrs post infection; assay type: functional, organism-based; design: dose 0.24 mg/kg; settings: A/Puerto Rico/8/1934(H1N1)
Procedure, shortened: (§4)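 BALB/c mice infected intranasally with A/PR/8/34 at 30 PFU. Intranasal dosing at 0.5 μmol/kg began at 11 hpi, either repeated twice daily or given once followed by twice-daily saline. Lungs (n = 3) were taken at 35, 59 and 83 hpi and homogenized. Titers were measured by MDCK plaque assay as log10 PFU/lungs. Two-way ANOVA and Dunnett test were applied.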

Influenza A virus [15] = test: Antimicrobial activity against Influenza A virus (A/Puerto Rico/8/34(H1N1)) infected in BALB/c mouse assessed as reduction in viral titer in lung at 0.24 mg/kg, itn administered 11 hrs post infection measured after 83 hrs post infection; assay type: functional, organism-based; design: dose 0.24 mg/kg; settings: A/Puerto Rico/8/1934(H1N1); procedure, shortened: as §4
Influenza A virus [16] = test: Antimicrobial activity against Influenza A virus (A/Puerto Rico/8/34(H1N1)) infected in BALB/c mouse assessed as increase in mouse survival at 0.17 mg/kg, itn for 4 days post infection; assay type: functional, organism-based; design: dose 0.17 mg/kg; settings: A/Puerto Rico/8/1934(H1N1)
Influenza B virus [17] = test: Antimicrobial activity against Influenza B virus (B/Malaysia/2506/2004) infected itn dosed Mustela putorius furo assessed as nasal viral titer treated after 4 hrs post infection measured after 1 day; assay type: functional, organism-based
Procedure, shortened: (§5)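 Ferrets (600–800 g), seronegative by hemagglutination inhibition, anaesthetized with ketamine/xylazine and infected with B/Malaysia/2506/2004, 1,000 PFU/100 μl. From 4 hpi they received either a single intranasal dose (saline, 0.05 or 0.5 μmol/kg) or 25 mg/kg oral twice daily. Nasal wash titers measured by MDCK plaque assay on days 1, 2 and 3, log10 PFU/ml (n = 5). Undetectable samples entered at the lower limit of detection.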

Influenza A virus [18] = test: Antimicrobial activity against Influenza A virus (A/Puerto Rico/8/34(H1N1)) infected in BALB/c mouse assessed as increase in mouse survival at 0.17 mg/kg, itn for 7 days post infection; assay type: functional, organism-based; design: dose 0.17 mg/kg; settings: A/Puerto Rico/8/1934(H1N1)
Influenza B virus [19] = test: Antimicrobial activity against Influenza B virus (B/Hong Kong/05/1972) infected in BALB/c mouse assessed as increase in mouse survival at 0.71 mg/kg, itn administered for 7 days before infection; assay type: functional, organism-based; design: dose 0.71 mg/kg
Influenza A virus [20] = test: Antimicrobial activity against Influenza A virus (A/Puerto Rico/8/34(H1N1)) infected in BALB/c mouse assessed as increase in mouse survival at 0.25 mg/kg, itn administered for 7 days before infection; assay type: functional, organism-based; design: dose 0.25 mg/kg; settings: A/Puerto Rico/8/1934(H1N1)
Influenza A virus [21] = test: Antimicrobial activity against oseltamivir-sensitive influenza A virus (A/Yokohama/67/2006 (H1N1)) clone 1 infected in BALB/c mouse assessed as reduction in viral titer in lung at 0.080 mg/kg, itn administered post 13 hrs infection measured after 85 hrs post infection; assay type: functional, organism-based; design: dose 0.08 mg/kg; procedure, shortened: as §3
Influenza A virus [22] = test: Antimicrobial activity against Influenza A virus (A/Puerto Rico/8/34(H1N1)) infected in BALB/c mouse assessed as increase in mouse survival at 0.76 mg/kg, itn administered for 7 days before infection; assay type: functional, organism-based; design: dose 0.76 mg/kg; settings: A/Puerto Rico/8/1934(H1N1)
Influenza B virus [23] = test: Antimicrobial activity against Influenza B virus (B/Malaysia/2506/2004) infected itn dosed Mustela putorius furo assessed as nasal viral titer treated after 4 hrs post infection measured after 3 days; assay type: functional, organism-based; procedure, shortened: as §5
Influenza A virus [24] = test: Antimicrobial activity against Influenza A virus (A/Puerto Rico/8/34(H1N1)) infected in BALB/c mouse assessed as increase in mouse survival at 0.18 mg/kg, itn administered for 7 days before infection; assay type: functional, organism-based; design: dose 0.18 mg/kg; settings: A/Puerto Rico/8/1934(H1N1)
Influenza B virus [25] = test: Antimicrobial activity against Influenza B virus (B/Malaysia/2506/2004) infected itn dosed Mustela putorius furo assessed as nasal viral titer treated after 4 hrs post infection measured after 2 days; assay type: functional, organism-based; procedure, shortened: as §5
Influenza A virus [26] = test: Antimicrobial activity against Influenza A virus (A/Puerto Rico/8/34(H1N1)) infected in BALB/c mouse assessed as reduction in viral titer in lung at 0.24 mg/kg, itn administered 11 hrs post infection measured after 35 hrs post infection; assay type: functional, organism-based; design: dose 0.24 mg/kg; settings: A/Puerto Rico/8/1934(H1N1); procedure, shortened: as §4
Influenza A virus [27] = test: Antimicrobial activity against Influenza A virus (A/Puerto Rico/8/34(H1N1)) infected in BALB/c mouse assessed as reduction in viral titer in lung at 0.027 mg/kg, itn after 11 hrs post infection; assay type: functional, organism-based; design: dose 0.027 mg/kg; settings: A/Puerto Rico/8/1934(H1N1), TDE = time-dependent effect; procedure, shortened: as §1
Influenza A virus [28] = test: Antimicrobial activity against oseltamivir-sensitive influenza A virus (A/Yokohama/67/2006 (H1N1)) clone 1 infected in BALB/c mouse assessed as reduction in viral titer in lung at 0.080 mg/kg, itn administered 13 hrs post infection measured after 61 hrs post infection; assay type: functional, organism-based; design: dose 0.08 mg/kg; procedure, shortened: as §3

CCCCCCCC(=O)OC[C@@H](O)[C@@H](OC)[C@@H]1OC(C(=O)O)=C[C@H](NC(=N)N)[C@H]1NC(C)=O [LANINAMIVIR OCTANOATE]
Activity (Influenza A virus [1]): Active | Activity (Influenza A virus [2]): Active | Activity (Influenza A virus [3]): tde | Activity (Influenza B virus [4]): Active | Activity (Influenza B virus [5]): Active | Activity (Influenza A virus [6]): Active | Activity (Influenza A virus [7]): Active | Activity (Influenza A virus [8]): 30% | Activity (Influenza A virus [9]): Active | Activity (Influenza A virus [10]): Active | Activity (Influenza A virus [11]): Active | Activity (Influenza A virus [12]): Active | Activity (Influenza B virus [13]): 82% | Activity (Influenza A virus [14]): Active | Activity (Influenza A virus [15]): Active | Activity (Influenza A virus [16]): Active | Activity (Influenza B virus [17]): Dose-dependent effect | Activity (Influenza A virus [18]): Active | Activity (Influenza B virus [19]): Active | Activity (Influenza A virus [20]): Active | Activity (Influenza A virus [21]): Active | Activity (Influenza A virus [22]): Active | Activity (Influenza B virus [23]): Dose-dependent effect | Activity (Influenza A virus [24]): Active | Activity (Influenza B virus [25]): Dose-dependent effect | Activity (Influenza A virus [26]): Active | Activity (Influenza A virus [27]): tde | Activity (Influenza A virus [28]): Active
